Source: ChEMBL document CHEMBL5042485 (J Med Chem, 2022)
pEC50, pIC50, pKd: −log10 of the molar value. Activity calls are given as the source filed them. The calls are words filed in the database; no cut-off is given here.

Columns and labels:
[1] = Oral bioavailability in CD-1 mouse 5 mg/kg measured upto 24 hrs by LC-MS/MS analysis; assay type: ADME, organism-based; details: in vivo
In short: (§1)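 Male CD1 mice, three per group, dosed by tail-vein injection (1 mg/kg) or oral gavage (5 mg/kg). Saphenous blood was drawn at 0.25–24 h and plasma analysed by LC–MS/MS.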

[2] = Unbound clearance in CD-1 mouse at 1 mg/kg, iv measured upto 24 hrs by LC-MS/MS analysis; assay type: ADME, organism-based; details: in vivo; in short: as §1
[3] = Apparent permeability across apical to basolateral side in MDCK cells; assay type: ADME, cell-based, Canis lupus familiaris; details: dog
[4] = Metabolic stability in mouse liver microsomes assessed as intrinsic clearance; assay type: ADME, Microsome; details: read-out: CLH
[5] = Lipophilicity, log D of compound; assay type: physicochemical; details: octanol/water
[6] = target: Cyclin-dependent kinase 2/cyclin E1 (Homo sapiens, UniProt P24941); assay: Inhibition of CDK2/cyclin E1 (unknown origin) using 5-FAM-labeled peptide as substrate in presence of ATP by mobility shift assay; assay type: protein-complex assay
In short: (§2)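 Conditions by kinase: CDK2/cyclin E1 0.5 nM with 100 μM ATP; CDK9/cyclin T1 8 nM with 30 μM ATP; CDK12/cyclin K 50 nM with 30 μM ATP.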

[7] = system: HCC70; assay: Antiproliferative activity against human HCC70 cells incubated for 72 hrs by Celltiter-glo assay; assay type: functional, cell-based; details: HCC70, 72 h
In short: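 HCC70 cells in log growth plated the day before, then incubated with compound for 72 h at ten concentrations from 4 to 0.000126 μM, duplicates per dose. Read-out was CellTiter-Glo 2.0 viability. Inhibition was calculated against the averaged DMSO signal on the same plate.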

[8] = target: Cyclin-dependent kinase 7/ cyclin H (Homo sapiens, UniProt P50613); assay: Binding affinity to full length CDK7 (1 to 346 residues) /N-terminal TEV cleavable 6His tagged full length cyclinH (1 to 323 residues) (unknown origin) expressed in baculovirus infected Sf9 cells by Surface plasmon resonance assay
In short: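 SPR on CDK7/cyclin H dimer, amine-coupled to a CM5 chip at 200–400 RU, with reference flow cells subtracted. Titration was 9-step 2-fold from 20 nM in HEPES pH 7.5, 150 mM NaCl, 0.05% P20, with 70 s contact and 300 s dissociation. Slow off-rate binders were rerun 4-step 3-fold from 10 nM with 1800 s dissociation.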

[9] = target: CDK9/cyclin T1 (Homo sapiens, UniProt P50750); assay: Inhibition of CDK9/cyclin T1 (unknown origin) using 5-FAM-labeled peptide as substrate in presence of ATP by mobility shift assay; assay type: protein-complex assay; in short: as §2
[10] = target: CDK12/Cyclin K (Homo sapiens, UniProt Q9NYV4); assay: Inhibition of CDK12/cyclin K (unknown origin) using 5-FAM-labeled peptide as substrate in presence of ATP by mobility shift assay; assay type: protein-complex assay; in short: as §2
[11] = system: HCC70; assay: Antitumour activity against human HCC70 cells xenografted in BALB/c mouse assessed as tumour growth inhibition at 4 mg/kg, po bid for 21 days measured after 7 days post treatment by vernier caliper method; assay type: functional, organism-based; details: time 28.0 day
In short: (§3)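 Female Balb/c nude mice, 6–8 weeks old, implanted subcutaneously with HCC70 cells. At 150–200 mm3 tumours, mice were randomized, 10 per arm. Dosing was by oral gavage for 21 days, then a 7-day observation period: 2 mg/kg QD, or 2.5 or 4 mg/kg BID. Tumour volume was measured by caliper and body weight recorded twice weekly. TGI was calculated from tumour volumes.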

[12] = system: HCC70; assay: Antitumour activity against human HCC70 cells xenografted in po dosed BALB/c mouse assessed as tumour growth inhibition administered twice daily for 21 days measured after 7 days post treatment by vernier caliper method; assay type: functional, organism-based; details: dose 2.5-4 mg/kg, time 28.0 day; in short: as §3

Chain of CDK9/cyclin T1 (O60563 whole entry): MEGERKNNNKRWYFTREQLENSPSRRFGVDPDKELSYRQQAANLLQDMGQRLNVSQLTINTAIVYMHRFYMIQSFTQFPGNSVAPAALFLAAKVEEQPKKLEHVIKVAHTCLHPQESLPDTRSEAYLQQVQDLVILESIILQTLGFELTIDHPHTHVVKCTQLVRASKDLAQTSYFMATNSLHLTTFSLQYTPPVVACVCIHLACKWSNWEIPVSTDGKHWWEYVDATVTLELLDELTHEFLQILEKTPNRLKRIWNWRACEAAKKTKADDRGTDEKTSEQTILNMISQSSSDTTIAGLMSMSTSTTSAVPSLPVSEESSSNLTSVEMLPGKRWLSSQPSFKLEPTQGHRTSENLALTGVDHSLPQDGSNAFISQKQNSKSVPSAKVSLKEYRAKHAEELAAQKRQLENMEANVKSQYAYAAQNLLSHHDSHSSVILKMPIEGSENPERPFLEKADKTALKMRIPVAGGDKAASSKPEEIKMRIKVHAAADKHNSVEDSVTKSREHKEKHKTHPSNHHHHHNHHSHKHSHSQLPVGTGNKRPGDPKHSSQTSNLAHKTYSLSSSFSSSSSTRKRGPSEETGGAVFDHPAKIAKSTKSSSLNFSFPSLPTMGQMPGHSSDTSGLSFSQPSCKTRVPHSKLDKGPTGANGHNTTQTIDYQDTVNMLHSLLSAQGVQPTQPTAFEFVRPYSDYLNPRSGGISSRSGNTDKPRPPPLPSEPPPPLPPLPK
Chain of CDK9/cyclin T1 (P50750 whole entry): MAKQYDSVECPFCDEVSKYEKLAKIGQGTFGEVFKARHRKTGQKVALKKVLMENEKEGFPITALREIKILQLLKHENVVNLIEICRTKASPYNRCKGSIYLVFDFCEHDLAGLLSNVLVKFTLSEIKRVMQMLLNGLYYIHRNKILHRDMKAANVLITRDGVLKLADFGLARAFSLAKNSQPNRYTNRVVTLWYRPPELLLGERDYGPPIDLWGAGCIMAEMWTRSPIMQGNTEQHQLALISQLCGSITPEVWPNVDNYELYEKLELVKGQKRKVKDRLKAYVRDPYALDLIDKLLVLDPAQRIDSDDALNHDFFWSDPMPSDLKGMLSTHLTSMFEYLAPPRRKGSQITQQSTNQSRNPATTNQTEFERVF
Chain of CDK12/Cyclin K (O75909 whole entry): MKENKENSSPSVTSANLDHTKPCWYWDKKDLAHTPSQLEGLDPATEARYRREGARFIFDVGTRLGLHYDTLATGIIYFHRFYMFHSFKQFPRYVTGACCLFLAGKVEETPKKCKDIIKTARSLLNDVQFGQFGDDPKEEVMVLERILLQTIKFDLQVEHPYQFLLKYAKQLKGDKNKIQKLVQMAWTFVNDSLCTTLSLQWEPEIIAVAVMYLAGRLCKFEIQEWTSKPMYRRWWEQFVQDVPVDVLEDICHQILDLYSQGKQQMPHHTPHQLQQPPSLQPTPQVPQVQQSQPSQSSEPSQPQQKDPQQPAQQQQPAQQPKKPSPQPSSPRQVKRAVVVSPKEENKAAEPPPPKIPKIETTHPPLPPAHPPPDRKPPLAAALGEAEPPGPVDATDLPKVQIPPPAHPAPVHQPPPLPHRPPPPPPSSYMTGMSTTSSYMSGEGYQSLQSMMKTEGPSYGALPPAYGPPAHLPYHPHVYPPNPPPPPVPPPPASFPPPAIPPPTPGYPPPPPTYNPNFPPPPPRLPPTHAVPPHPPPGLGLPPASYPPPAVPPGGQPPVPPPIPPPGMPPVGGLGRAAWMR
Chain of CDK12/Cyclin K (Q9NYV4 whole entry): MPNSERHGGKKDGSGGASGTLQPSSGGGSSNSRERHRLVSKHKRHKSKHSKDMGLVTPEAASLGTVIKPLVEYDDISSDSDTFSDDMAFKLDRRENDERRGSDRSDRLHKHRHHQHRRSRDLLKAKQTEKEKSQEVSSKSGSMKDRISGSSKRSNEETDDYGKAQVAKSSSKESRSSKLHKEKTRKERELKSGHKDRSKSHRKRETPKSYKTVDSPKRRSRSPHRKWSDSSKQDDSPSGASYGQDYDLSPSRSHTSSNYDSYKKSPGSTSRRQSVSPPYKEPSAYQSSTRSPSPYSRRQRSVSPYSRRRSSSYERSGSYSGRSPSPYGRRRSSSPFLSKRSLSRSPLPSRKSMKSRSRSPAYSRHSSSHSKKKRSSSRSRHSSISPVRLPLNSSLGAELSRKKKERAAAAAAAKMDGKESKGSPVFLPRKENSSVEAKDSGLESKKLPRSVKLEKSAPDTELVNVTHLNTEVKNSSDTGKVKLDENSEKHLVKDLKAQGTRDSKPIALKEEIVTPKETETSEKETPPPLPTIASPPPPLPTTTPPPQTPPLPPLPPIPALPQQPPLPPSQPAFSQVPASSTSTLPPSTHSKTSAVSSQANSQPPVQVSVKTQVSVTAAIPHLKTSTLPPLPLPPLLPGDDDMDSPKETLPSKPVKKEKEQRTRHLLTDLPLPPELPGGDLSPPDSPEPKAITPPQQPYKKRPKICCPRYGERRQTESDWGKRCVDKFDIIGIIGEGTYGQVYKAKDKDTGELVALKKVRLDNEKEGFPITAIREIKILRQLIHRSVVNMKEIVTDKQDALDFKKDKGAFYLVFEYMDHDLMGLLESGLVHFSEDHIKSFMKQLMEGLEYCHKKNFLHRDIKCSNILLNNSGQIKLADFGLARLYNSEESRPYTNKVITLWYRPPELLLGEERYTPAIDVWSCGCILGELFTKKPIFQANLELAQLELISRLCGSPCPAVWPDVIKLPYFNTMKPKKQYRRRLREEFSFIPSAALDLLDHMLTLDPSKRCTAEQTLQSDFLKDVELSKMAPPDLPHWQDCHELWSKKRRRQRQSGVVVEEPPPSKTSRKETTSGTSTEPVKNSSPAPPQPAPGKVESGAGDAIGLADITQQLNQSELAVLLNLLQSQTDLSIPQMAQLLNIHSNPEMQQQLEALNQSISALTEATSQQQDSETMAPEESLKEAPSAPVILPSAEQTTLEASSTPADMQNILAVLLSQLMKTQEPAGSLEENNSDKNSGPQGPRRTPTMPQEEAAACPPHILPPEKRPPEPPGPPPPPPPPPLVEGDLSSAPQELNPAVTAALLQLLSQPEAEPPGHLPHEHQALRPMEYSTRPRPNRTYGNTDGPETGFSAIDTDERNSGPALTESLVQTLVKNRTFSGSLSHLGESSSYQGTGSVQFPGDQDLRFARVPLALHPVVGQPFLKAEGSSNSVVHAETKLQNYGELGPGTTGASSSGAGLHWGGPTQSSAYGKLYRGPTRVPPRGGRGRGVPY
Chain of Cyclin-dependent kinase 7/ cyclin H (P51946 whole entry, the tested form may be a part): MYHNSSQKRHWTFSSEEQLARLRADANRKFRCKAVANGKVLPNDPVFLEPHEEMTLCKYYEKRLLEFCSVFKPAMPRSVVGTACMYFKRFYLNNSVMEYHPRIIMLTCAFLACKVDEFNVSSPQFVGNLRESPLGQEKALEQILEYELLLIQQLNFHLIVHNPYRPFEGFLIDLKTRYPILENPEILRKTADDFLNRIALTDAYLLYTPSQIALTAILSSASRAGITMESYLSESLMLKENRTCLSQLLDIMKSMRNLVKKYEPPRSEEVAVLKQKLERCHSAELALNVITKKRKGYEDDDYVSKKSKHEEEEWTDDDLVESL
Chain of Cyclin-dependent kinase 7/ cyclin H (P50613 whole entry, the tested form may be a part): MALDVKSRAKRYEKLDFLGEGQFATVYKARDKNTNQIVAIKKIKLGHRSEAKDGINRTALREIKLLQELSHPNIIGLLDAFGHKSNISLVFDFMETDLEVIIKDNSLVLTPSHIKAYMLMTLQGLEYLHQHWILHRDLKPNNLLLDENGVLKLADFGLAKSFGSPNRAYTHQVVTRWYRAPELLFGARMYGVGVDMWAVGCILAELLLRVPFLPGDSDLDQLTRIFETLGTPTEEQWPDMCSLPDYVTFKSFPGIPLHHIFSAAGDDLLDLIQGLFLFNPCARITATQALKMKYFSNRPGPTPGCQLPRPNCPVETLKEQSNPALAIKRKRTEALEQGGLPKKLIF

Row | Compound | bioavailability [1] [%] | CL free [2] [mL/min/kg] | Papp A→B [3] [×10⁻⁶ cm/s] | CLint scaled [4] [mL/min/kg] | logD [5] | pIC50 [6] | pKd [8] | pIC50 [9] | pIC50 [10] | pEC50 [7] | Activity [11] | Activity [12]
1 | Cc1noc(C)c1-c1ccc2c(-c3nc(N[C@H]4CCCNC4)ncc3C(F)(F)F)c[nH]c2c1 | 16 | 514 | 1.63 | 150 | 2.71 | 6.34 | 10.00 | 6.86 | 6.95 | – | – | –
2 | CCc1cnc(N[C@H]2CCCNC2)nc1-c1c[nH]c2c(S(C)(=O)=O)c(C#N)ccc12 | – | 394 | 1.12 | 89 | 0.49 | 5.79 | 9.82 | 6.04 | 6.67 | 6.54 | – | –
3 | CS(=O)(=O)c1ccc2c(-c3nc(N[C@H]4CCCNC4)ncc3C(F)(F)F)c[nH]c2c1 | – | 729 | 0.86 | < 38 | 1.31 | 6.52 | 10.00 | 6.88 | 7.16 | 7.05 | – | –
4 | N#Cc1ccc2c(-c3nc(N[C@H]4CCCNC4)ncc3C(F)(F)F)c[nH]c2c1 | 43 | 656 | 4.63 | 62 | 2.28 | 6.46 | 10.05 | 7.07 | 7.22 | 7.44 | – | –
5 | CC1(C)CNC[C@@H](Nc2ncc(C(F)(F)F)c(-c3c[nH]c4c(P(C)(C)=O)c(C#N)ccc34)n2)C1 | 28 | 597 | 3.32 | 164 | 2.7 | 6.11 | 10.22 | 6.24 | 6.81 | 9.00 | – | –
6 | CCc1cnc(N[C@H]2CCCNC2)nc1-c1c[nH]c2ccccc12 | 2 | 473 | 0.49 | 107 | 1.29 | 6.03 | 9.40 | 6.37 | 6.87 | 6.64 | – | –
7 | CP(C)(=O)c1cccc2c(-c3nc(N[C@H]4CCCNC4)ncc3C(F)(F)F)c[nH]c12 | 3 | 73 | 1.02 | < 38 | 0.78 | 6.38 | 10.10 | 6.54 | 6.99 | 9.70 | – | –

These reach a higher pIC50 [6]. Values come first.

Row | bioavailability [1] [%] | CL free [2] [mL/min/kg] | Papp A→B [3] [×10⁻⁶ cm/s] | CLint scaled [4] [mL/min/kg] | logD [5] | pIC50 [6] | pKd [8] | pIC50 [9] | pIC50 [10] | Compound | pEC50 [7] | Activity [11] | Activity [12]
8 | 5 | 368 | 1.86 | < 38 | 1.05 | 6.55 | 10.10 | 7.22 | 7.48 | CS(=O)(=O)c1c(C#N)ccc2c(-c3nc(N[C@H]4CCCNC4)ncc3C(F)(F)F)c[nH]c12 | 7.82 | – | –
9 | 36 | 712 | 4.62 | < 38 | 2.6 | 6.72 | 10.52 | 7.05 | 7.12 | Cc1noc(C)c1-c1ccc2c(-c3nc(N[C@H]4CCCNC4)ncc3C(F)(F)F)c[nH]c2n1.Cl | 8.05 | Active | Dose-Dependent Effect
10 | – | – | – | 116 | 2.48 | 6.89 | 9.47 | 7.15 | 7.02 | CC1(C)CC[C@H](Nc2ncc(C(F)(F)F)c(-c3c[nH]c4ccccc34)n2)CN1 | – | – | –
11 | 39 | 457 | 5.26 | 109 | 1.78 | 6.99 | 9.48 | 7.64 | 7.54 | Clc1cnc(N[C@H]2CCCNC2)nc1-c1c[nH]c2ccccc12 | 7.40 | – | –
12 | 49 | 309 | 3.28 | < 38 | 1.33 | 7.11 | 10.15 | 7.49 | 7.82 | CS(=O)(=O)c1cccc2c(-c3nc(N[C@H]4CCCNC4)ncc3C(F)(F)F)c[nH]c12 | 7.85 | – | –
13 | 40 | 1477 | – | 120 | 3.07 | 7.28 | 9.68 | 7.39 | 7.44 | CC1(C)CNC[C@@H](Nc2ncc(C(F)(F)F)c(-c3c[nH]c4ccccc34)n2)C1 | – | – | –
14 | 100 | 568 | 11.1 | 127 | 2.02 | 7.38 | 9.82 | 7.68 | 7.62 | FC(F)(F)c1cnc(N[C@H]2CCCNC2)nc1-c1c[nH]c2ccccc12 | 7.96 | – | –
